From ChEMBL document CHEMBL4622923, “Discovery of 4-Phenylpiperidine-2-Carboxamide Analogues as Serotonin 5-HT2C Receptor-Positive Allosteric Modulators with Enhanced Drug-like Properties” (J Med Chem, 2020)

Columns and labels:
[1] = Clearance in Sprague-Dawley rat at 20 mg/kg, po; type: ADME, organism-based; conditions: in vivo
Summary of the method: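 Male Sprague-Dawley rats (200–250 g, n = 3/group) dosed po at 20 mg/kg in 10% DMSO:90% HP-β-CD. Retro-orbital blood taken from 0.25 to 24 h. Noncompartmental analysis; mean ± SEM.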

[2] = biological target: Mu-type opioid receptor (Homo sapiens) (UniProt P35372); test: Displacement of [3H]-DAMGO from human mu opioid receptor stably expressed in HEK cell membranes at 10 uM incubated for 90 mins under dark condition by scintillation counting analysis relative to control
Mu-type opioid receptor (Homo sapiens), sequence (P35372 whole entry): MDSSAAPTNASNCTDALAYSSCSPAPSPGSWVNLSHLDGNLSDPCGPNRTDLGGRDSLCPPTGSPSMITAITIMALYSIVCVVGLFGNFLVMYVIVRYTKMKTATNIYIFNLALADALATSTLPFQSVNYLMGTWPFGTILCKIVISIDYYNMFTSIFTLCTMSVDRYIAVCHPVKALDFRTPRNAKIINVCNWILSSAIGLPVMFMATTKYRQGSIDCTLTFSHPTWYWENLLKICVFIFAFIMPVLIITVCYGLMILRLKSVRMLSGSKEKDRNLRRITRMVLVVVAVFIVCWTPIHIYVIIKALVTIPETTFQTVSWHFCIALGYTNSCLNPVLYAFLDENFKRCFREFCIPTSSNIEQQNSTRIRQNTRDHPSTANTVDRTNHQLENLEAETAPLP

[3] = Ratio of drug level in brain to plasma in Sprague-Dawley rat at 10 mg/kg, iv after 0.25 hrs; type: ADME, organism-based
Summary of the method: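 Male Sprague-Dawley rats, n = 3/group, given 10 mg/kg iv in 10% DMSO:90% HP-β-CD. Brain and plasma collected at 0.25 and 1 h after dosing. Brain concentration (ng/g) divided by plasma concentration (ng/mL); mean ± SEM.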

Rattus norvegicus [4] = test: Potentiation of WAY163909-induced neurobiological activity in Sprague-Dawley rat assessed as increase in number of rat choosing WAY163909 associated lever at 1 mg/kg, ip treated 15 mins prior to WAY163909 addition and measured after 15 mins by drug discrimination test (reference value: 53%); type: functional
[5] = biological target: D(3) dopamine receptor (Homo sapiens) (UniProt P35462); test: Displacement of [3H]-N-methylspiperone from dopamine D3 receptor (unknown origin) at 10 uM incubated for 90 mins under dark condition by scintillation counting analysis relative to control
D(3) dopamine receptor (Homo sapiens), sequence (P35462 whole entry): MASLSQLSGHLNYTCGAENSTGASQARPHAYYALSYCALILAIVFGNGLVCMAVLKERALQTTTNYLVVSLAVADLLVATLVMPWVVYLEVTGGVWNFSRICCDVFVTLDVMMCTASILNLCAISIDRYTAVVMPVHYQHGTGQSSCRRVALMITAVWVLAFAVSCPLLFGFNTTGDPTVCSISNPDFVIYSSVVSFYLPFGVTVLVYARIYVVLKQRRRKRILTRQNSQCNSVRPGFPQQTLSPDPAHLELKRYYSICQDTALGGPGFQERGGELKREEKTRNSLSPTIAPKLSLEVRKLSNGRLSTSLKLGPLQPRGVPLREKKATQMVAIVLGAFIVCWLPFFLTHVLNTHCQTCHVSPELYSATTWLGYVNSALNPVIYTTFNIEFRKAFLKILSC

[6] = biological target: 5-hydroxytryptamine receptor 7 (Homo sapiens) (UniProt P34969); test: Displacement of [3H]-LSD from human 5HT7A stably expressed in HEK cell membranes at 10 uM incubated for 90 mins under dark condition by scintillation counting analysis relative to control
5-hydroxytryptamine receptor 7 (Homo sapiens), sequence (P34969 whole entry): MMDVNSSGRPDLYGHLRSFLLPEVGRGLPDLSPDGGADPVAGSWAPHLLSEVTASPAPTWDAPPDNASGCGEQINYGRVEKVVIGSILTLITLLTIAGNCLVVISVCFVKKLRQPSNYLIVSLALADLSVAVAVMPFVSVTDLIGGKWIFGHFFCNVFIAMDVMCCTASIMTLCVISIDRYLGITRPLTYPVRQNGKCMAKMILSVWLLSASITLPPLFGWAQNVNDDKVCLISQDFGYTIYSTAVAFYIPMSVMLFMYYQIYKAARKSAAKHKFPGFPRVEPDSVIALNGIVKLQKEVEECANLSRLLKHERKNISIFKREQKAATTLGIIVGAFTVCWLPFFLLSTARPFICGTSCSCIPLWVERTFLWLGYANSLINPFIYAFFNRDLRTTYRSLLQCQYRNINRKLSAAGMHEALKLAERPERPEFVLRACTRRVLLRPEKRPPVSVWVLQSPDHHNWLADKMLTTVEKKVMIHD

Rattus norvegicus [7] = test: In vivo agonist activity at 5HT2CR in Sprague-Dawley rat assessed as increase in number of rat choosing drug associated lever at 0.5 to 5 mg/kg, ip treated 30 mins prior to test by drug discrimination test; type: organism-based; conditions: 0.5 h
Summary of the method: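 Male Sprague-Dawley rats (n = 13), water-restricted, trained to discriminate WAY163909 (0.75 mg/kg ip, 15 min pretreatment) from saline in a two-lever FR20 water-reinforced task. Test compound given ip at 0.5, 1.0, 2.0 and 5.0 mg/kg, 30 min before a 15 min test. Read-out is the percentage of rats selecting the WAY163909 lever; response rate is also recorded.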

[8] = Cmax in Sprague-Dawley rat at 20 mg/kg, po; type: ADME, organism-based; parameters: dose 20 mg/kg, route oral; conditions: in vivo
Summary of the method: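 Male Sprague-Dawley rats, 200–250 g, n = 3/group, randomly assigned; dosed 10 mg/kg iv or 20 mg/kg po in 10% DMSO:90% HP-β-CD. Retro-orbital blood sampled predose and 0.08 (iv only), 0.25, 0.5, 1, 2, 4, 8, 24 h. Noncompartmental analysis; Cmax read directly from plasma concentration–time plot; mean ± SEM.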

5-HT2A receptor = 5-HT2A receptor (Homo sapiens, UniProt P28223); test: Displacement of [3H]-ketanserin from 5HT2A (unknown origin) at 10 uM incubated for 90 mins under dark condition by scintillation counting analysis relative to control; conditions: probe [3H]-ketanserin
5-HT2A receptor, sequence (P28223 whole entry): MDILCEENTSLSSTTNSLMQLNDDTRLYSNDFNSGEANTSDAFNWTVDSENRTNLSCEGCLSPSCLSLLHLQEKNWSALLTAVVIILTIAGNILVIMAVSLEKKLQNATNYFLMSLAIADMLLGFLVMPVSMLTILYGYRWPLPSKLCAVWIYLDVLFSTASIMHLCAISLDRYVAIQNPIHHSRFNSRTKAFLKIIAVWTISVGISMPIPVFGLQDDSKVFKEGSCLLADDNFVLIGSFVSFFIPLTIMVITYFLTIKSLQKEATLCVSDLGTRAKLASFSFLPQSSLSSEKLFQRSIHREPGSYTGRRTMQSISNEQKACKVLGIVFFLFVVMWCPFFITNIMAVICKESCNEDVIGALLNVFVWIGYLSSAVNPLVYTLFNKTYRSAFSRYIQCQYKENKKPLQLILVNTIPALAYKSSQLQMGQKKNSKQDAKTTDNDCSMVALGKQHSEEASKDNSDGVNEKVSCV

[9] = AUC (0 to infinity) in Sprague-Dawley rat at 10 mg/kg, iv; type: ADME, organism-based; parameters: dose 10 mg/kg, route intravenous, time infinity; conditions: in vivo
[10] = Apparent permeability across apical to basolateral side in MDCK-MDR1 cells; type: ADME, cell-based, Canis lupus familiaris; conditions: dog
[11] = biological target: Kappa-type opioid receptor (Homo sapiens) (UniProt P41145); test: Displacement of [3H]-U69593 from kappa opioid receptor (unknown origin) at 10 uM incubated for 90 mins under dark condition by scintillation counting analysis relative to control
Kappa-type opioid receptor (Homo sapiens), sequence (P41145 whole entry): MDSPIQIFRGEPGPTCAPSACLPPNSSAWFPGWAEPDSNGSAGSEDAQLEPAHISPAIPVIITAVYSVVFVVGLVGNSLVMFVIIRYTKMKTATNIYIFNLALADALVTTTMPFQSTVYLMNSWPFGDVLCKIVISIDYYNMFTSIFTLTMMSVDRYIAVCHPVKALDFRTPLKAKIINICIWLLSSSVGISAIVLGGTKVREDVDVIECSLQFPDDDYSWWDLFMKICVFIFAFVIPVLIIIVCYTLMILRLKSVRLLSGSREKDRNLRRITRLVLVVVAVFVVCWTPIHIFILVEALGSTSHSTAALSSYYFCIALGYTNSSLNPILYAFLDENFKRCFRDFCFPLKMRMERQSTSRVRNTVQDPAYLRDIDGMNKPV

[12] = biological target: Cannabinoid receptor 2 (Homo sapiens) (UniProt P34972); test: Displacement of [3H]-CP55940 from human CB2 receptor expressed in HEK-Flp-In cell membranes at 10 uM incubated for 90 mins under dark condition by scintillation counting analysis relative to control
Cannabinoid receptor 2 (Homo sapiens), sequence (P34972 whole entry): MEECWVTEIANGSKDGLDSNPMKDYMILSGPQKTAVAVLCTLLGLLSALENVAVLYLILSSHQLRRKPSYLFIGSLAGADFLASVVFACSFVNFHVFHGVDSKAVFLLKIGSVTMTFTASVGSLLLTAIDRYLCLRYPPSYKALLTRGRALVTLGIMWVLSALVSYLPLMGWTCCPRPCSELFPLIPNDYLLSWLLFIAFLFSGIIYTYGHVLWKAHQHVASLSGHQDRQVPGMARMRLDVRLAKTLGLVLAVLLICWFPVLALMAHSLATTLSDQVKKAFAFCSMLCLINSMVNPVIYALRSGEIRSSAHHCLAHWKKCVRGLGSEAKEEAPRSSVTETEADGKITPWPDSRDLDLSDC

CYP2C19 = CYP2C19 (Homo sapiens, UniProt P33261); test: Inhibition of CYP2C19 (unknown origin) at 10 uM relative to control; type: ADME
CYP2C19, sequence (P33261 whole entry, canonical isoform): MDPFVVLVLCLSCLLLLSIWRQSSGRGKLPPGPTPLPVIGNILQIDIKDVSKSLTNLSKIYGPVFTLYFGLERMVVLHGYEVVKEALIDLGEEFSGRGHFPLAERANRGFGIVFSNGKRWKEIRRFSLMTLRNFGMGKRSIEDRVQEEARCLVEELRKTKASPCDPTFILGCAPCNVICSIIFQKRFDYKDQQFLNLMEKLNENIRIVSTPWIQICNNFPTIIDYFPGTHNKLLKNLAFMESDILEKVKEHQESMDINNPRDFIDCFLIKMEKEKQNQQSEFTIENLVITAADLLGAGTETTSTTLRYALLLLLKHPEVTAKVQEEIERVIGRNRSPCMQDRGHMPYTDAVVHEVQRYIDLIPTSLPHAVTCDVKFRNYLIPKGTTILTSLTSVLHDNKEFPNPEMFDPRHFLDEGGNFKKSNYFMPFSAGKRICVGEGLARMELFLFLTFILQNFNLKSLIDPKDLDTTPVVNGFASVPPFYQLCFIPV
Summary of the method: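 Each CYP isoform inhibition assay run with test compound at 10 µM; reported as percent inhibition.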

With O=C(NC[C@H](O)CO)[C@@H]1C[C@H](c2ccccc2)CCN1 (mixture of isomers) the CL/F [1] was 182 mL/min/kg, the inhibition [2] was 23.3% and the BPR [3] was 0.07. It also gave an Activity (Rattus norvegicus [4]) of 77%, an inhibition [5] of 19.4% and an inhibition [6] of 2.2%. For the same compound, the Activity (Rattus norvegicus [7]) was “Non-Toxic”, the Cmax [8] was 411.3 ng/mL and the inhibition at 1.5 h, 10 µM (5-HT2A receptor) was -4.3%. For the same compound, the AUC [9] was 3065.6 ng·h/mL, the Papp [10] was 0.04 ×10⁻⁶ cm/s and the inhibition [11] was 13.4%. For the same compound, the inhibition [12] was 30.6% and the inhibition at 10 µM (CYP2C19) was 0%.
